Assay results as given in ChEMBL document CHEMBL1208709, “Synthesis and pharmacological evaluation of 1,1,3-substituted urea derivatives as potent TNF-alpha production inhibitors” (2010).
Activity calls are given as the source filed them. The calls are words filed in the database; no cut-off is given here.

Each compound was assayed on Rattus norvegicus (assay: Antiinflammatory activity in Lewis rat assessed as inhibition of LPS-induced TNFalpha production at 2 mg/kg, po administered 30 mins prior to LPS challenge measured after 1.5 hrs).
Assay type: functional

SMILES | inhibition in vivo at 2 mg/kg [%] | inhibition
O=C(NCCCc1ccncc1)N(CCN1CCOCC1)CCN1C2CCC1CC2 | 8 | –
CCCCN(CCCN1CCOCC1)C(=O)NCCCc1ccncc1 | 32 | –
O=C(NCCCc1ccncc1)N(CCCN1CCOCC1)CCC12CC3CC(CC(C3)C1)C2 | 45 | –
COCCCN(CCC1CCCCC1)C(=O)NCCCc1ccncc1 | – | inactive
O=C(NCCCc1ccncc1)N(CCC1CC2CCC1C2)CCN1CCOCC1 (stereo unspecified) | 55 | –
O=C(NCCCc1ccncc1)N(CCC1CCCCC1)CCN1C2CCC1CC2 | 48 | –
O=C(NCCCc1ccncc1)N(CCCN1CCOCC1)CCC1CCCCC1 | 43 | –
CCCCN(CCOCC)C(=O)NCCCc1ccncc1 | – | inactive
CCOCCN(CCC1CC2CCC1C2)C(=O)NCCCc1ccncc1 (stereo unspecified) | – | inactive
O=C(NCCCc1ccncc1)N(CCC1CCOCC1)CCN1CCOCC1 | – | inactive
O=C(NCCCc1ccncc1)N(CCN1CCOCC1)CCC12CC3CC(CC(C3)C1)C2 | 45 | –
O=C(NCCCc1ccncc1)N(CCCC1CCCCC1)CCC1CCCCC1 | 92 | –
COCCCN(CCC1CC2CCC1C2)C(=O)NCCCc1ccncc1 (stereo unspecified) | 10 | –
CCCCN(CCN1CCOCC1)C(=O)NCCCc1ccncc1 | 21 | –
O=C(NCCCc1ccncc1)N(CCC1CCCCC1)CCC1CCCCC1 | 91 | –
CCOCCN(CCC1CCCCC1)C(=O)NCCCc1ccncc1 | 4 | –
COCCOCCN(CCC1CCCCC1)C(=O)NCCCc1ccncc1 | 14 | –
O=C(NCCCc1ccncc1)N(CCC1CCCCC1)CCC1CCOCC1 | 38 | –
CCCCN(CCCOC)C(=O)NCCCc1ccncc1 | 21 | –
O=C(NCCCc1ccncc1)N(CCCC1CCCCC1)CC1CCCCC1 | 71 | –
CCCCCN(CCC12CC3CC(CC(C3)C1)C2)C(=O)NCCCc1ccncc1 | 72 | –
O=C(NCCCc1ccncc1)N(CCC1CCCCC1)CCN1CCOCC1 | 50 | –
O=C(NCCCc1ccncc1)N(CCCN1CCOCC1)CCC1CC2CCC1C2 (stereo unspecified) | 44 | –
O=C(NCCCc1ccncc1)N(CCCC1CCCCC1)CCC1CCCC1 | 87 | –

These compounds were tested on Rattus norvegicus (assay: Antiinflammatory activity in po dosed Lewis rat assessed as inhibition of LPS-induced TNFalpha production administered 30 mins prior to LPS challenge measured after 1.5 hrs).
Assay type: functional
Summary of the method: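 Overnight-fasted male Lewis rats (seven weeks old) were dosed orally at 0.1, 0.3, 1 and 3 mg/kg, 30 min before IV LPS (E. coli 055:B5 in saline). Serum TNF-α was measured by ELISA 1.5 h post-LPS, five rats per group, mean ± SEM. Dunnett's t-test versus vehicle; ED₅₀ taken from the dose-response.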

SMILES | ED50 [mg/kg]
O=C(NCCCc1ccncc1)N(CCCC1CCCCC1)CCC1CCCCC1 | 0.34
CCCCCN(CCC12CC3CC(CC(C3)C1)C2)C(=O)NCCCc1ccncc1 | 1.7
